Experiment: Toxicity liver stage against HepG2, at 10uM
Format: cell-based
Set-up: test concentration 10 uM, cell line HepG2-A16-CD81EGFP
Details: human, HepG2-A16-CD81EGFP cells; read-out: INHIBITION
Summary of the method: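 Uninfected HepG2-A16-CD81EGFP cells, 3 × 10^3 per well, 1536-well, plated on prespotted compound at 10 μM final, parasite-free screening media added to match infected plates; puromycin 10 μM positive, DMSO 0.5% negative; run in parallel with 48 h PbLuc assay at 37 °C, 5% CO2; viability by CellTiter-Glo luminescence, normalized to controls.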

Row | SMILES | cytotoxicity at 10 µM [%]
1 | CCOCCCNC(=O)NCc1c(C)nn(C)c1C | -5.28
2 | COc1cc(OC)cc(C(=O)Nc2ncnc3c2CCC3)c1 | -179
3 | O=C(NCCn1ccc(-c2ccncc2)n1)C1CC1 | -2.08
4 | CCN1CC[C@]2(CN(C(=O)[C@H]3CCCO3)C[C@H]2c2ccccc2)C1=O | 5.98
5 | O=C(C1CCOC1)N1C[C@H]2CN(c3ccccc3)C(=O)[C@H]2C1 (stereo partly drawn) | -123
6 | Cc1cnc(N2CCCC3(COCCN(c4ccc(C)nn4)C3)C2)nc1 (stereo not drawn) | -126
7 | CCCN(CCC)c1ncc(S(=O)(=O)c2ccccc2)c(N)n1 | -2.26
8 | Cc1cc(C(=O)N(C)Cc2cccs2)nc(N2CCCCC2)n1 | 17.5
9 | Cn1nc(C2CCCNC2)c2c(C(=O)NC3CC3)cc(C3CC3)nc21 (stereo not drawn) | 14.5
10 | Cc1ccc(CN2CCCC23Cc2ccccc2CNC3=O)cc1 (stereo not drawn) | 8.82
11 | Cc1nc(CNC(=O)Nc2cc(F)ccc2N2CCN(C)CC2)no1 | -8.8
12 | CCc1noc(CN2CCN(C(=O)Cc3ccc(F)cc3)CC2)n1 | 10.4
13 | CCOc1ccccc1N(C)Cc1nccn1C | -3.83
14 | CN(Cc1ccc(C(=O)O)cc1)C(=O)c1sccc1OC(F)F | -6.59
15 | O=C(CCC1CCCO1)NCCN1CCCCC1 (stereo not drawn) | -3.79
16 | CN(c1ncc(S(N)(=O)=O)s1)C1CCC1 | 4.13
17 | CC(C)c1csc(C2CCCN(C(=O)c3ccc(=O)n(C)c3)C2)n1 (stereo not drawn) | -48.2
18 | Cc1cccc(C(=O)N2CCN(C)CC2)c1NC(=O)c1ccncc1 | -10.8
19 | Cc1n[nH]c(NC(=O)c2ccc(COCC(F)(F)F)cc2)c1C | -0.81
20 | Cc1ccc(C(NC(=O)C2CC2)c2cccc(S(C)(=O)=O)c2)cc1 (stereo not drawn) | -9.8
21 | CC(C)(C)c1nc(CC(=O)Nc2cnccc2O)cs1 | 9.09

Row | SMILES | cytotoxicity at 10 µM [%]
22 | C=C(C)CN1CCC(NC(=O)Nc2ccc(F)c(C(=O)NC)c2)CC1 | 5.58
23 | CCc1noc(CS(=O)(=O)Cc2ccccc2Cl)n1 | -6.75
24 | O=C(c1ccc2nccn2c1)N1CCCC1c1noc(C2CC2)n1 (stereo not drawn) | -4.68
25 | O=C(CN1CCOC(c2ccc(Cl)s2)C1)NCc1ccco1 (stereo not drawn) | -3.09
26 | CN(C)c1ccc(NC(=O)C2CN(Cc3ccccc3)CCO2)cn1 (stereo not drawn) | 4.46
27 | COCCNC(=O)CN(C)Cc1ccc(F)cc1Cl | -1.02
28 | Cc1cc(CNC(=O)NCc2ccccc2N2CCOCC2)no1 | 1.15
29 | O=C(Nc1nnc[nH]1)C(c1cccc(F)c1)N1CCOCC1 (stereo not drawn) | -9.07
30 | CNC(=O)CS(=O)(=O)Cc1ccc(OC)c(F)c1 | -6.7
31 | NC(=O)CCSCc1ccc(Br)c(F)c1 | -4.81
32 | CN(Cc1ccccc1)CC(C)(C)NC(=O)c1ccc(C(N)=O)cn1 | -0.616
33 | O=S1(=O)CCC(CNS(=O)(=O)N2CCc3ccccc3C2)C1 (stereo not drawn) | -10.7
34 | COc1ccc(CN2CCC(C(N)=O)CC2)cc1SC(F)(F)F | -20.3
35 | CN(Cc1nnc2n1CCC2)S(=O)(=O)c1ccc(Br)cc1Cl | -6.08
36 | CCC(=O)NC1CCCN(C(=O)Nc2cc(-c3ccccc3)on2)C1 (stereo not drawn) | 6.64
37 | CCC1CN(CC(=O)NCCC#N)CCO1 (stereo not drawn) | 2.28
38 | N#Cc1ccnc(SCC2CN=C(N3CCOCC3)S2)c1 (stereo not drawn) | -22.9
39 | CN(Cc1ccc([S+](C)[O-])cc1)c1cncc(Cl)n1 (stereo not drawn) | -10.6
40 | Cc1cccc(C(C)CNC(=O)N2CCC3(C2)OCCO3)c1 (stereo not drawn) | 16.1
41 | COc1cc(C)c(NC(=O)NCCn2cccc2)cc1OC | 0.414
42 | Cc1ccc(F)c(N2CCCC(Nc3nccn4cnnc34)C2=O)c1 (stereo not drawn) | -0.115

Row | SMILES | cytotoxicity at 10 µM [%]
43 | Cc1nnc(NCC2(c3ccc(Cl)cc3Cl)CCOCC2)c(C#N)c1C | 1.98
44 | CN1CC[C@]2(CN(CC3CC3)C[C@H]2c2ccccc2)C1=O | 3.15
45 | CCN1C[C@H]2CCN(C(=O)Cc3cccc(OC)c3)CC[C@H]2S1(=O)=O | 9.86
46 | c1cc(CN2CCOCC3(CCN(C4CCOCC4)C3)C2)ccn1 (stereo not drawn) | 0.866
47 | O=C1NC2(CCNCC2)CC1c1cccnc1 (stereo not drawn) | 1.77
48 | CC(C)N(C)C(=O)C1CCC(=O)N(CCc2cccc(F)c2)C1 (stereo not drawn) | -4.57
49 | CCc1nc2c(c(N3CCOCC3)n1)CCN(C(=O)c1ccon1)CC2 | 10.6
50 | CC(C)N(C(=O)N1CCn2cncc2C1)C(C)C | -12.3
51 | CS(=O)(=O)N1CC[C@]2(O)CCN(c3cc(C#N)ccn3)C[C@@H]2C1 | 6.36
52 | O=c1cc(N2CCCC2)cnn1CCc1cccc(F)c1 | -12.8
53 | CCN(Cc1ccncc1)C(=O)c1cc(C)c(C)c(S(N)(=O)=O)c1 | -2.33
54 | CC(C)(O)CCc1ccc(C(=O)N2CCN(CC(F)(F)F)CC2)cc1 | 6.16
55 | CC(Cn1cnc2cn(C)nc2c1=O)Oc1cccnc1 (stereo not drawn) | -11.7
56 | O=C1CC[C@@H](C(=O)N2CCc3[nH]nc(COc4cccc(Cl)c4)c3C2)N1 | -52.1
57 | O=C(CO)N1CC[C@@H](N2CCN(c3ccccc3F)CC2)[C@H](O)C1 | -46
58 | CN(CCCc1cnn(C)c1)Cc1cc2n(n1)CCNC2 | 11.1
59 | CCCc1nnc(N[C@H](C)c2ccc(OC)cc2)o1 | -19.9
60 | CC(C)CN1CCC(NCCNc2cccnc2)CC1 | -5.25
61 | CCC(C)N(Cc1cccnc1)Cc1ccc2c(c1)OCCO2 (stereo not drawn) | -2.83
62 | Cc1cc(N2CCN(Cc3ccc(-c4cc[nH]n4)o3)CC2)cc(C)n1 | 2.17
63 | CCn1cc(-c2cc(C(F)F)n3nc(CC(=O)O)nc3n2)cn1 | -9.49

Row | SMILES | cytotoxicity at 10 µM [%]
64 | O=C(c1csc(C2CC2)n1)N1CCCCC1Cn1cccn1 (stereo not drawn) | 0.745
65 | CCCc1nc(C)c(C(=O)NCCn2nc3ccccn3c2=O)s1 | -10.1
66 | CN1CCCN(C(=O)NCc2cccnc2-n2cccn2)CC1 | -17.9
67 | COc1ccc(CNc2cnn(C)c(=O)c2Cl)cc1 | -3.45
68 | c1cnnc(N2CCCC2CNc2ncnc3ccsc23)c1 (stereo not drawn) | -8.87
69 | CNC(=O)C1CCN(CC(=O)Nc2cc(C(C)C)no2)CC1 | -8.01
70 | CC(C)(C)c1cc(NC(=O)CN2CCCC2Cn2cccn2)on1 (stereo not drawn) | -15.3
71 | COc1c(CNCCNC(=O)c2ccc(C)cc2)c(C)nn1C | -3.39
72 | CC1CN(CC(=O)Nc2cccnc2)CCN1c1nccs1 (stereo not drawn) | -3.59
73 | Cc1cnn(CCNCC(O)COc2c(C)ccc(C)c2C)c1 (stereo not drawn) | -8.78
74 | CCc1n[nH]c(C2CN(C(=O)Cn3ccccc3=O)CCO2)n1 (stereo not drawn) | -0.746
75 | CCn1cnnc1C1CCN(C(=O)COc2ccccc2)CC1 | 1.3
76 | O=C(Nc1nc2c(s1)CNCC2)C1CC1 | -0.0154
77 | CCOC(=O)N1CCN(c2nc(NC3CC3)c3ccccc3n2)CC1 | -0.529
78 | CN(C)C(=O)NCc1ncn2c1CN(Cc1cccs1)CCC2 | 8.07
79 | Cc1cnc(N2CCOC3(CCCN(C)C3)C2)nc1 (stereo not drawn) | 8.25
80 | Cc1cccc(COC[C@@]23CCC[C@@H]2CN(S(=O)(=O)N(C)C)C3)n1 | -6.87
81 | CC[C@@H]1N(Cc2ccsc2)CCC[C@]12CCC(=O)N2CCOC | 7.36
82 | CCOc1c(OC)cc(C=Cc2ncc(C(=O)NC)s2)cc1OC | 1.62
83 | CN(C)C(=O)CN1C[C@H]2CC[C@@H](C1)N(C/C=C/c1ccc(F)cc1)C2 | -7.65
